# Experimental data reported in paper PMC9377749 (Molecular Cancer Therapeutics, 2022).
# Peptide text beside a SMILES is read from it. * marks the point of attachment. Doxorubicin(3'-N) = COc1cccc2c1C(=O)c1c(O)c3c(c(O)c1C2=O)C[C@@](O)(C(=O)CO)C[C@@H]3O[C@H]1C[C@H](N*)[C@H](O)[C@H](C)O1; Phosphonoacetyl = O=C(CP(=O)(O)O)*
# Experiments:
# [1] = Tissue distribution and pharmacokinetics in E0771 tumor-bearing mice; format: in vivo, mouse; conditions: for t 1/2α / C max / AUC / Cmax / t max / t 1/2β: label = analyte
# patients = conditions: cited from earlier work
# [2] = tested on: human iPSCs-derived cardiomyocytes; experiment: Impedance-based cardiotoxicity; format: cell-based
# H9C2 rat cardiomyocytes = experiment: In vitro cardiotoxicity; format: cell-based; conditions: for cytotoxicity in differentiated cardiomyocytes: differentiated H9C2; for cytotoxicity in mitotic cells: mitotic H9C2, 16 hrs treatment, viability 72 hrs later
# [3] = Plasma pharmacokinetics after IV administration in healthy mice; format: in vivo, mouse
# How it was run: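 Healthy mice (n = 5 per group) received a single IV dose of test compound at 849.5 mg/kg. A second set received equimolar doses: test compound 23.6 mg/kg versus doxorubicin 13.3 mg/kg. Plasma levels of prodrug, peptide-doxorubicin intermediates and free doxorubicin were followed over time and t1/2 was determined.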
# [4] = tested on: MDA-MB-468 tumor bearing mice; experiment: MTD determination, weekly dosing; format: in vivo, mouse
# How it was run: (§1)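 Female nu/nu NMRI mice, 6–8 weeks old, carried subcutaneous MDA-MB-468 xenografts (5 × 10^6 cells in PBS:Matrigel 1:1, right posterior flank). Healthy mice served alongside. Test compound was given weekly at 103, 206 or 309 mg/kg. Body weight, survival and tumor volume were monitored periodically during and after treatment, n = 5, mean ± SD.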
# [5] = MTD determination, weekly dosing; format: in vivo, mouse; conditions: mouse, in vivo
# How it was run: as §1
# [6] = Tissue imaging by MALDI-FTICR MSI in E0771 tumor-bearing mice; format: in vivo, mouse; conditions: 849.5 mg/kg IV
# How it was run: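 Female C57BL6 mice carried orthotopic E0771 tumors (1 × 10^6 cells in PBS injected into the mammary fat pad). Test compound was given IV at 849.5 mg/kg (reference doxorubicin 23 mg/kg). Whole-body and tumor sections were taken at 15 min, 24 h and 48 h and imaged by MALDI-FTICR MSI for free doxorubicin and metabolites, with H&E overlay.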
# [7] = tested on: C57BL6 mice (bone marrow repopulation); experiment: In vivo hematotoxicity, bone marrow transplantation from treated donors; parameters: species or system mouse; conditions: for survival of mice receiving BM from treated donors: day 41 post-transplantation, donors 58 mg/kg/week Dox or 1,026 mg/kg/week PhAc-ALGP-Dox
# How it was run: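 Donor C57BL6 mice received the test compound (1,026 mg/kg/week) or doxorubicin (58 mg/kg/week) by intraperitoneal osmotic minipump for 7 days. Blood and bone marrow were collected 2 days later. Blood counts used a haematology analyser, and subpopulations were analysed by FACS (CTL = CD3+ CD8a+; B = CD45R+; CD4+; NK1.1+), n = 8. Bone marrow cells (1 × 10^7) were injected IV into 9.5 Gy-irradiated recipients, which were followed 41 days.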
# Acute toxicity = format: in vivo, mouse; conditions: mouse, in vivo
# mice = experiment: Acute toxicity; format: in vivo, mouse; conditions: from LD50
# recombinant human CD10 = recombinant human CD10 (Homo sapiens, UniProt P08473); experiment: Peptidase cleavage assay; format: biochemical; conditions: after exposure to CD10, at 16 hours
# Chain of recombinant human CD10 (P08473 whole entry): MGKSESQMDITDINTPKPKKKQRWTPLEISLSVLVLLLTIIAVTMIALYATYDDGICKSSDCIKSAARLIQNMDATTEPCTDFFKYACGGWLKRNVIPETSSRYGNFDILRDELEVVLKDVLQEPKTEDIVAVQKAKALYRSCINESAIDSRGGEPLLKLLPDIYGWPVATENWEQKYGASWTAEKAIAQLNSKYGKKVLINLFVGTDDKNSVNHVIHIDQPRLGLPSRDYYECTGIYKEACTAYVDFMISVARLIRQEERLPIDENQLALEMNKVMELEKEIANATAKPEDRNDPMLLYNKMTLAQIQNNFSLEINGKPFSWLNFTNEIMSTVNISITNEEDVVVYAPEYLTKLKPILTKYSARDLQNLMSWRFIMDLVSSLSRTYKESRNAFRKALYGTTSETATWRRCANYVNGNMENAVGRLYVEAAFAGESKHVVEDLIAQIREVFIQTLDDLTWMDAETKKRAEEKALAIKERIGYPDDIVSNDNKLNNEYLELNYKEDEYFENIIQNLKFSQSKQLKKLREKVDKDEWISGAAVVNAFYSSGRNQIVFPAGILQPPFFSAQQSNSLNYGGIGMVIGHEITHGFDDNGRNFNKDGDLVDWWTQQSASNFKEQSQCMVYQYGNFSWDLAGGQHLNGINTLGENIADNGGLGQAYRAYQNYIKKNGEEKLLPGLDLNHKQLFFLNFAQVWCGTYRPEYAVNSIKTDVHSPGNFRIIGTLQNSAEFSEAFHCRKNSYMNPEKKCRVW
# How it was run: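 Test compound (2 μM) in 150 mM NaCl, 50 mM Tris, 1% BSA, pH 7.5, at 37°C. Reaction started with recombinant human enzyme at equi-active levels (CD10 0.08, NLN 0.8, THOP1 0.1 μg/mL).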
# LS 174T cells = experiment: In vitro 2D cytotoxicity; format: cell-based; conditions: Homo sapiens, LS174T, 72 h
# MDA-MB-468 cells = experiment: In vitro 2D cytotoxicity; format: cell-based; conditions: Homo sapiens, MDA-MB-468, 72 h
# [8] = tested on: human erythroid progenitors; experiment: In vitro hematotoxicity, colony growth; format: cell-based
# How it was run: (§2)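 Human erythroid and myeloid progenitors grown in MethoCult GF H84434 with continuous exposure to the test compound for 14 days. Progenitor proliferation was scored as colony growth and dose–response curves were fitted to give IC50.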
# E0771 cells = experiment: In vitro 2D cytotoxicity; format: cell-based; conditions: Mus musculus, E0771, 72 h
# [9] = tested on: human myeloid progenitors; experiment: In vitro hematotoxicity, colony growth; format: cell-based
# How it was run: as §2
# [10] = heart, IV PhAc-ALGP-Dox 92 μmol/kg
# [11] = kidney, IV PhAc-ALGP-Dox 92 μmol/kg
# [12] = liver, IV PhAc-ALGP-Dox 92 μmol/kg
# [13] = plasma, IV PhAc-ALGP-Dox 92 μmol/kg
# [14] = tumor, IV PhAc-ALGP-Dox 92 μmol/kg
# [15] = heart, IV Doxorubicin 92 μmol/kg
# [16] = kidney, IV Doxorubicin 92 μmol/kg
# [17] = liver, IV Doxorubicin 92 μmol/kg
# [18] = plasma, IV Doxorubicin 92 μmol/kg
# [19] = tumor, IV Doxorubicin 92 μmol/kg
smiles,measurement,setting,value
"COc1cccc2c1C(=O)c1c(O)c3c(c(O)c1C2=O)C[C@@](O)(C(=O)CO)C[C@@H]3O[C@H]1C[C@H](NC(=O)[C@H](CC(C)C)NC(=O)[C@H](C)NC(=O)[C@H](CC(C)C)NC(=O)CCNC(=O)CCC(=O)O)[C@H](O)[C@H](C)O1 [DTS-201, reference compound]",t 1/2α,"[1]; heart, IV DTS-201 92 μmol/kg",0.2
same,t 1/2α,"[1]; kidney, IV DTS-201 92 μmol/kg",0.4
same,t 1/2α,"[1]; liver, IV DTS-201 92 μmol/kg",0.6
same,t 1/2α,"[1]; plasma, IV DTS-201 92 μmol/kg",0.25
same,t 1/2α,"[1]; tumor, IV DTS-201 92 μmol/kg",0.4
same,tolerated dose relative to the standard dose of Dox,patients,3.75 fold
same,well tolerated dose in patients,patients; clinical trial,up to 400 mg/m^2
COc1cccc2c1C(=O)c1c(O)c3c(c(O)c1C2=O)C[C@@](O)(C(=O)CO)C[C@@H]3O[C@H]1C[C@H](NC(=O)[C@@H]2CCCN2C(=O)CNC(=O)[C@H](CC(C)C)NC(=O)[C@H](C)NC(=O)CP(=O)(O)O)[C@H](O)[C@H](C)O1 [PhAc-ALGP-Dox] (Phosphonoacetyl-ALGP-{Doxorubicin(3'-N)}),t 1/2α,[1]; [10],0.17
same,greater retention of Dox in the tumor microenvironment compared with the parental drug,[1]; in vivo,5 fold
same,t 1/2α,[1]; [11],0.1
same,t 1/2α,[1]; [12],0.7
same,t 1/2α,[1]; [13],0.21
same,free Dox exposure lower than after equimolar dosage of Dox,"[1]; plasma, PhAc-ALGP-Dox 94.4 mg/kg vs Dox 53.4 mg/kg",15 fold
same,t 1/2α,[1]; [14],0.3
same,intratumoral free Dox concentration lower than after equimolar Dox,"[1]; tumor, PhAc-ALGP-Dox 94.4 mg/kg vs Dox 53.4 mg/kg",2.8 fold
same,concentrations at which alterations were induced,"[2]; cellular impedance, up to 72 h",> 5000 nM
same,cytotoxicity in differentiated cardiomyocytes,H9C2 rat cardiomyocytes,essentially resilient
same,cytotoxicity in mitotic cells,H9C2 rat cardiomyocytes,considerably less affected
same,increase of exposure to free Dox compared with administration of Dox (13.3 mg/kg),"[3]; 849.5 mg/kg PhAc-ALGP-Dox, molar concentration 36-fold higher",1.9 fold
same,free Dox lower than after Dox,"[3]; equimolar doses, PhAc-ALGP-Dox 23.6 mg/kg vs Dox 13.3 mg/kg",19 fold
same,half-life,"[3]; mouse, in vivo, iv, 849.5 mg/kg",6.5 to 8.5 min
same,highest tolerated dose as Dox equivalent,[4]; every weeks × 4,87 mg/kg Dox equivalent
same,higher tolerability compared with the parental drug,[4]; in vivo,10 fold
same,body weight loss,"[4]; tumor bearing mice, four cycles of 206 mg/kg weekly, mild but reversible",15%
same,MTD at 672 h,[5],154 mg/kg
same,time for which presence of free Dox in tumor remained stable,[6],≥ 48 h
same,reduction of circulating cytotoxic T lymphocytes (CTL) in donor mice,"[7]; 1,026 mg/kg/week via osmotic minipumps, 7 days",15%
same,survival of mice receiving BM from treated donors,[7],80%
same,LD50,Acute toxicity,780 mg/kg
same,times more payload that can be administered than Dox,mice,27 times
COc1cccc2c1C(=O)c1c(O)c3c(c(O)c1C2=O)C[C@@](O)(C(=O)CO)C[C@@H]3O[C@H]1C[C@H](NC(=O)[C@@H]2CCCN2C(=O)CN)[C@H](O)[C@H](C)O1 [GP-Dox],t 1/2α,[1]; [10],0.3
same,t 1/2α,[1]; [11],0.2
same,t 1/2α,[1]; [12],1.4
same,t 1/2α,[1]; [13],0.2
same,t 1/2α,[1]; [14],0.5
COc1cccc2c1C(=O)c1c(O)c3c(c(O)c1C2=O)C[C@@](O)(C(=O)CO)C[C@@H]3O[C@H]1C[C@H](NC(=O)[C@@H]2CCCN2C(=O)CNC(=O)[C@@H](N)CC(C)C)[C@H](O)[C@H](C)O1 [LGP-Dox],t 1/2α,[1]; [11],0.1
same,t 1/2α,[1]; [13],0.15
same,amount of LGP-Dox detected from PhAc-ALGP-Dox,recombinant human CD10,2.65%
"COc1cccc2c1C(=O)c1c(O)c3c(c(O)c1C2=O)C[C@@](O)([C@@H](O)CO)C[C@@H]3O[C@H]1C[C@H](N)[C@H](O)[C@H](C)O1 [DoxOL, Doxorubicinol]",C max,"[1]; heart, IV DTS-201 92 μmol/kg",<LoQ
same,AUC,[1]; [15],54
same,Cmax,[1]; [15],860 nM
same,t 1/2α,[1]; [15],47
same,t max,[1]; [15],240
same,C max,[1]; [10],<LoQ
same,AUC,"[1]; kidney, IV DTS-201 92 μmol/kg",49.7
same,Cmax,"[1]; kidney, IV DTS-201 92 μmol/kg",1480 nM
same,t 1/2β,"[1]; kidney, IV DTS-201 92 μmol/kg",27.1
same,t max,"[1]; kidney, IV DTS-201 92 μmol/kg",240
same,AUC,[1]; [16],168
same,Cmax,[1]; [16],6800 nM
same,t 1/2α,[1]; [16],2.5
same,t 1/2β,[1]; [16],49
same,t max,[1]; [16],30
same,AUC,[1]; [11],20.8
same,Cmax,[1]; [11],1960 nM
same,t 1/2α,[1]; [11],1
same,t 1/2β,[1]; [11],19.7
same,t max,[1]; [11],30
same,AUC,"[1]; liver, IV DTS-201 92 μmol/kg",30.8
same,Cmax,"[1]; liver, IV DTS-201 92 μmol/kg",670 nM
same,t 1/2β,"[1]; liver, IV DTS-201 92 μmol/kg",33.4
same,t max,"[1]; liver, IV DTS-201 92 μmol/kg",120
same,AUC,[1]; [17],104
same,Cmax,[1]; [17],6000 nM
same,t 1/2α,[1]; [17],2.2
same,t 1/2β,[1]; [17],33.3
same,AUC,[1]; [12],10.6
same,Cmax,[1]; [12],440 nM
same,t 1/2β,[1]; [12],21.7
same,t max,[1]; [12],240
same,C max,"[1]; plasma, IV DTS-201 92 μmol/kg",<LoQ
same,C max,[1]; [18],<LoQ
same,C max,[1]; [13],<LoQ
same,C max,"[1]; tumor, IV DTS-201 92 μmol/kg",<LoQ
same,AUC,[1]; [19],8
same,Cmax,[1]; [19],120 nM
same,t max,[1]; [19],"2,880"
same,C max,[1]; [14],<LoQ
"COc1cccc2c1C(=O)c1c(O)c3c(c(O)c1C2=O)C[C@@](O)(C(=O)CO)C[C@@H]3O[C@H]1C[C@H](N)[C@H](O)[C@H](C)O1 [Dox, Doxorubicin, reference compound]",t 1/2α,[1]; [15],5.6
same,t 1/2α,[1]; [16],2.7
same,t 1/2α,[1]; [17],2.1
same,concentration at 72 hours,"[1]; mouse, tumor, intravenous, 53.4 mg/kg",7300 nM
same,t 1/2α,[1]; [18],0.2
same,cardiotoxicity (cellular impedance),[2]; by 72 hours,100%
same,IC50,LS 174T cells,20 nM
same,IC50,MDA-MB-468 cells,110 nM
same,cytotoxicity in differentiated cardiomyocytes,H9C2 rat cardiomyocytes,nanomolar potency
same,cytotoxicity in mitotic cells,H9C2 rat cardiomyocytes,nanomolar potency
same,IC50,[8],20 nM
same,IC50,E0771 cells,20 nM
same,IC50,[9],10 nM
same,survival of mice receiving BM from treated donors,[7],30%
same,LD50,Acute toxicity,17 mg/kg
